In ChEMBL document CHEMBL3352680, “Triterpene lactones from cultures of Ganoderma sp. KM01” (J Nat Prod, 2014):
Calls of active or inactive are those of the source. The calls are words filed in the database; no cut-off is given here.

Assays:
[1] = tested on: MCF7; test: Cytotoxicity against human MCF7 cells up to 10 uM by colorimetric method; assay type: functional, cell-based
[2] = tested on: NCI-H187 (human); test: Cytotoxicity against human NCI-H187 cells up to 10 uM by colorimetric method
[3] = tested on: Plasmodium falciparum; test: Antimalarial activity against multidrug-resistant Plasmodium falciparum K1 assessed as reduction in parasite growth by [3H]-hypoxanthine uptake assay; assay type: functional, organism-based
Method in brief: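 P. falciparum K1 (multidrug-resistant) maintained in continuous in vitro culture. Microculture radioisotope technique: growth measured as [3H]-hypoxanthine uptake. IC50 is the concentration giving 50% reduction in parasite growth. Dihydroartemisinin was the positive control.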

[4] = tested on: KB; test: Cytotoxicity against human KB cells up to 10 uM by colorimetric method; assay type: functional, cell-based

**Q.** Which Activity [1] does the source give for `CC(=O)O[C@@H]1C[C@H]([C@H](C)[C@H]2CC=C(C)C(=O)O2)[C@@]2(C)CCC3=C(CC[C@@H]4C(=C3)C=CC(=O)OC4(C)C)[C@]12C` [COLOSSOLACTONE E] here?
**A.** Its Activity is “inactive”.

**Q.** And the Activity [2]?
**A.** The Activity was “inactive”.

**Q.** And the IC50 [3]?
**A.** Its IC50 is 10 µM.

**Q.** What about the Activity [4] of the same compound?
**A.** Its Activity is “inactive”.

**Q.** For `C[C@H]1[C@@H](O)O[C@@H]2O[C@@]3(C)CC[C@H]4[C@H](C)CC[C@@H]1[C@@]24OO3` [ARTENIMOL], which IC50 [3] is on record?
**A.** The IC50 was 0.004 µM.

**Q.** What does the source list for `CC1=CC[C@@H]([C@@H](C)[C@H]2CC[C@@]3(C)C4=C(C=C5C=CC(=O)OC(C)(C)[C@@H]5CC4)CC[C@]23C)OC1=O`?
**A.** Activity [1]: inactive; Activity [2]: inactive; IC50 [3]: 6 µM; Activity [4]: inactive

**Q.** With `CC1=CC[C@]2(OC[C@]34CCC5=C(CC[C@@H]6C(=C5)C=CC(=O)OC6(C)C)[C@]3(C)CC[C@@H]4[C@@H]2C)OC1=O` as the compound, how does the Activity [1] read?
**A.** The Activity was “inactive”.

**Q.** What about the Activity [2] of the same compound?
**A.** The Activity was “inactive”.

**Q.** And the IC50 [3]?
**A.** Its IC50 is 10 µM.

**Q.** What about the Activity [4] of the same compound?
**A.** The Activity was “inactive”.
